The test system of data set [1] is Plasma. The data set is described as follows: Drug level in human plasma treated with (3S,6S,9R,12S,15S,18S,21S,24S,27R)-15-((1H-imidazol-5-yl)methyl)-1-((S)-1-((S)-2-((S)-2-((R)-2-acetamido-3-mercaptopropanamido)-3-hydroxypropanamido)-3-(1H-indol-3-yl)propanoyl)pyrrolidin-2-yl)-18-(3-amino-3-oxopropyl)-21-(carboxymethyl)-6-(3-guanidinopropyl)-12,24-diisobutyl-9,27-bis(mercaptomethyl)-3-methyl-1,4,7,10,13,16,19,22,25-nonaoxo-2,5,8,11,14,17,20,23,26-nonaazaoctacosan-28-oic acid at 50 uM after 18 hrs by MALDI-TOF analysis. The data set is classed as ADME, cell-free. In short, it runs like this:
(§1)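 Peptide from a 1 mM DMSO stock was diluted to 50 μM in citrated mouse, rat or human plasma and incubated at 37 °C for up to 2 days. Samples taken at time points were quenched in 1:1 acetonitrile/methanol and centrifuged. The supernatant was mixed with ammonium bicarbonate in acetonitrile/water, and parent peptide and metabolites were detected by MALDI-TOF.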

Data set [2] deals with Plasma. In words: Drug level in rat plasma treated with (3S,6S,9R,12S,15S,18S,21S,24S,27R)-15-((1H-imidazol-5-yl)methyl)-1-((S)-1-((S)-2-((S)-2-((R)-2-acetamido-3-mercaptopropanamido)-3-hydroxypropanamido)-3-(1H-indol-3-yl)propanoyl)pyrrolidin-2-yl)-18-(3-amino-3-oxopropyl)-21-(carboxymethyl)-6-(3-guanidinopropyl)-12,24-diisobutyl-9,27-bis(mercaptomethyl)-3-methyl-1,4,7,10,13,16,19,22,25-nonaoxo-2,5,8,11,14,17,20,23,26-nonaazaoctacosan-28-oic acid at 50 uM after 18 hrs by MALDI-TOF analysis. The data set is classed as ADME, cell-free. The gist of the method:
as §1

Data set [3] can be described thus: Aqueous solubility of the compound in buffer. Format: physicochemical.
Data set [4] deals with Plasma kallikrein (Homo sapiens, UniProt P03952). The data set is described as follows: Inhibition of human plasma kallikrein using fluorogenic H-Pro-Phe-Arg-AMC peptide as substrate preincubated for 15 mins followed by substrate addition measured by fluorescence-based assay. To be noted: read-out: Ki(app).
In data set [5] the target is Plasma kallikrein (Rattus norvegicus, UniProt P14272). In words: Inhibition of recombinant Sprague-Dawley rat plasma kallikrein using fluorogenic H-Pro-Phe-Arg-AMC peptide as substrate preincubated for 15 mins followed by substrate addition measured by fluorescence-based assay. To be noted: read-out: Ki(app).
For a further data set, the target named is (UniProt A0A8D1M4K5). The data set is described as follows: Inhibition of pig plasma kallikrein using fluorogenic H-Pro-Phe-Arg-AMC peptide as substrate preincubated for 15 mins followed by substrate addition measured by fluorescence-based assay. Also noted: species or system Sus scrofa. To be noted: read-out: Ki(app).
Data set [6] in a line: Inhibition of rabbit plasma kallikrein using fluorogenic H-Pro-Phe-Arg-AMC peptide as substrate preincubated for 15 mins followed by substrate addition measured by fluorescence-based assay. Further details: species or system Oryctolagus cuniculus. To be noted: read-out: Ki(app). In short, it runs like this:
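Assays ran at 25 °C in 50 mM Tris-HCl, 250 mM NaCl, 1.5 μM BSA, pH 7.5. PKal (nominal 1–2 nM) was preincubated 15 min with serially diluted peptide. […] Human PKal was purified from plasma; rat PKal was made in-house or bought; other species were purified in-house from kaolin-activated plasma.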

*1 amine or outer side, *2 acyl side, *3 side chain or, on linkers, in order; H or OH if unused. Where a SMILES comes first, the peptide text is derived from it. Bridges are numbered along the chain shown (N, C = ends). Roman numbers before positions name the chains, in order. [ ]: non-standard residue; d: D form. ξ: configuration not given here. X1 = CC(=O)N[C@@H](CSCc1cc(C[*:1])cc(C[*:2])c1)C(=O)O; TBMB = c1c(C[*:1])cc(C[*:3])cc1C[*:2]; hArg = N=C(N)NCCCC[C@H](N)C(=O)O; ξAze = O=C(O)C1CCN1

Plasma kallikrein (Homo sapiens, UniProt P03952), sequence (P03952 20-390 limits assumed): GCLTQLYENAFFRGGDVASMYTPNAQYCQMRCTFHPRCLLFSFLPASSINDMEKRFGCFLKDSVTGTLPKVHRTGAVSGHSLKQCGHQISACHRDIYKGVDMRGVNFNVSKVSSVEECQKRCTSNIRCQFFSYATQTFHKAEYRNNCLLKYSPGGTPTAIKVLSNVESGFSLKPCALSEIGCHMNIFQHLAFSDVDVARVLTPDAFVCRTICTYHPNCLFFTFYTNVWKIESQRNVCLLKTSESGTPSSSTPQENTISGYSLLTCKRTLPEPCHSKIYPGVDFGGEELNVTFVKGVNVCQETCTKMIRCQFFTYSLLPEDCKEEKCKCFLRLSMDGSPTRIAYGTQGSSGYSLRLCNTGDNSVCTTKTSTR
Plasma kallikrein (Homo sapiens, UniProt P03952), sequence (P03952 391-638 limits assumed): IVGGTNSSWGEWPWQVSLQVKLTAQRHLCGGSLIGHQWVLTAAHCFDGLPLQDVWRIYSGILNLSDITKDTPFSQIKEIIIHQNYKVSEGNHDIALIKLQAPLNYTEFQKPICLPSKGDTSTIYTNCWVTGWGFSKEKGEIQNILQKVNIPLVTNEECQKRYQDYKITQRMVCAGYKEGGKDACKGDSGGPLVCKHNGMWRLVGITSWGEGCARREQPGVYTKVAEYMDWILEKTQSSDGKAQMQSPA
Plasma kallikrein (Rattus norvegicus, UniProt P14272), sequence (P14272 20-390 limits assumed): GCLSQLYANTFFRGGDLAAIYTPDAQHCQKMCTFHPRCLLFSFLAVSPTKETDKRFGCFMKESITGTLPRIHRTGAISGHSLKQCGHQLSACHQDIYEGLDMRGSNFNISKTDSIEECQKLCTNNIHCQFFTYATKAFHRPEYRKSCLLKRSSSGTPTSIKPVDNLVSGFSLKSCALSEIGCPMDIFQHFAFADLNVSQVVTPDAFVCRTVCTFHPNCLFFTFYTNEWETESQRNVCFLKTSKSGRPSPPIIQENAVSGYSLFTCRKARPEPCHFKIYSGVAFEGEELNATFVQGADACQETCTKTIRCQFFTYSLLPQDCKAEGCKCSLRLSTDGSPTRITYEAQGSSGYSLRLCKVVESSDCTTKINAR
Plasma kallikrein (Rattus norvegicus, UniProt P14272), sequence (P14272 391-638 limits assumed): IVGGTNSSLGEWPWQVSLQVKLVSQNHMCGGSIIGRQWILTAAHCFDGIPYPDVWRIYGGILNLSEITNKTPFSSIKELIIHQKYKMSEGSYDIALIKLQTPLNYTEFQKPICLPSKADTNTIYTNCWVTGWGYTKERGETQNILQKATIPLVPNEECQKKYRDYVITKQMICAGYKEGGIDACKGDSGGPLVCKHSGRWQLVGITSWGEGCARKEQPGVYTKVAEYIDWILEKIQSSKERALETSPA

As for `CC(=O)N[C@@H](CSCc1cc2cc(c1)CSC[C@H](N)C(=O)N[C@@H](CC(C)C)C(=O)N[C@@H](Cc1cnc[nH]1)C(=O)N[C@@H](CCC(N)=O)C(=O)N[C@@H](CC(=O)O)C(=O)N[C@@H](CC(C)C)C(=O)N[C@H](C(=O)O)CSC2)C(=O)N[C@@H](CO)C(=O)O`, in the data set with Plasma [1], the Drug metabolism result is “Metabolite_Detected”.

In the case of `CC(=O)N[C@@H](CSCc1cc2cc(c1)CSC[C@H](N)C(=O)N[C@@H](CC(C)C)C(=O)N[C@@H](Cc1cnc[nH]1)C(=O)N[C@@H](CCC(N)=O)C(=O)N[C@@H](CC(=O)O)C(=O)N[C@@H](CC(C)C)C(=O)N[C@H](C(=O)O)CSC2)C(=O)O` (H-CLHQDLC-OH; linker 1-7 via X1), the Drug metabolism entry in the data set on Plasma [1] is given as “Metabolite_Detected”.

Regarding `CC(=O)N[C@H]1CSCc2cc(CSC[C@H](NC(=O)[C@H](CC(C)C)NC(=O)[C@@H](N)CC(=O)O)C(=O)O)cc(c2)CSC[C@@H](C(=O)N[C@@H](CC(C)C)C(=O)O)NC(=O)[C@H](CCCNC(=N)N)NC(=O)[C@H](C)NC(=O)[C@@H]2CCCN2C(=O)[C@H](Cc2c[nH]c3ccccc23)NC(=O)[C@H](CO)NC1=O`, in the data set with Plasma [2], the Drug metabolism result is “Metabolite_Detected”.

Consider `CC[C@H](C)[C@@H]1NC(=O)[C@H](CC(=O)O)NC(=O)[C@@H]2CCCN2C(=O)[C@H](Cc2ccc(O)cc2)NC(=O)[C@H](Cc2ccc(O)cc2)NC(=O)[C@H](C(C)C)NC(=O)[C@@H]2CSCc3cc(cc(c3)CSC[C@@H](C(=O)N[C@@H](C)C(=O)O)NC1=O)CSC[C@H](NC(=O)[C@H](C)N)C(=O)N[C@@H](CO)C(=O)N[C@@H](Cc1ccccc1)C(=O)N1CCC[C@H]1C(=O)N[C@@H](Cc1ccc(O)cc1)C(=O)N[C@@H](CCCNC(=N)N)C(=O)N2` (H-ACSFPYRCVYYPDICA-OH; linker 2-8-15 via TBMB), for which the solubility result in data set [3] is “Insoluble”.

With `CC(=O)N[C@H]1CSCc2cc3cc(c2)CSC[C@H](NC(=O)[C@H](CCCCNC(=N)N)NC(=O)[C@H](Cc2ccc(O)cc2)NC(=O)C2CCN2C(=O)[C@H](Cc2ccccc2)NC(=O)[C@H](CO)NC1=O)C(=O)N[C@@H](CC(C)C)C(=O)N[C@@H](Cc1cnc[nH]1)C(=O)N[C@@H](CCC(N)=O)C(=O)N[C@@H](CC(=O)O)C(=O)N[C@@H](CC(C)C)C(=O)N[C@H](C(=O)O)CSC3` (stereo partly drawn) (Ac-CSF[ξAze]Y[hArg]CLHQDLC-OH; linker 1-7-13 via TBMB), the Ki on Plasma kallikrein [4] was 0.21 nM.

With `CC(=O)N[C@H]1CSCc2cc(cc(CSC[C@H](NC(=O)[C@H](CC(C)C)NC(=O)[C@H](CC(=O)O)NC(=O)[C@H](CCC(N)=O)NC(=O)[C@@H](N)Cc3cnc[nH]3)C(=O)O)c2)CSC[C@@H](C(=O)O)NC(=O)[C@H](CCCNC(=N)N)NC(=O)[C@H](C)NC(=O)[C@@H]2CCCN2C(=O)[C@H](Cc2c[nH]c3ccccc23)NC(=O)[C@H](CO)NC1=O` (I: Ac-CSWPARC-OH / II: H-HQDLC-OH; linker I:1-I:7-II:5 via TBMB), in the data set on Plasma [2], the Drug metabolism entry is listed as “Metabolite_Detected”.

Turning to `CC(=O)N[C@@H](CSCc1cc2cc(c1)CSC[C@H](N)C(=O)N[C@@H](CC(C)C)C(=O)N[C@@H](Cc1cnc[nH]1)C(=O)N[C@@H](CCC(N)=O)C(=O)N[C@@H](CC(=O)O)C(=O)N[C@@H](CC(C)C)C(=O)N[C@H](C(=O)O)CSC2)C(=O)N[C@@H](CO)C(=O)N[C@@H](Cc1c[nH]c2ccccc12)C(=O)N1CCC[C@H]1C(=O)N[C@@H](C)C(=O)O` (I: H-CLHQDLC-OH / II: Ac-CSWPA-OH; linker I:1-I:7-II:1 via TBMB), the Drug metabolism entry in the data set on Plasma [1] is “Metabolite_Detected”.

In the case of `CC(=O)N[C@H]1CSCc2cc3cc(c2)CSC[C@H](NC(=O)[C@H](CCCNC(=N)N)NC(=O)[C@H](Cc2ccc(O)cc2)NC(=O)[C@@H]2CCCN2C(=O)[C@H](Cc2ccccc2)NC(=O)[C@H](CO)NC1=O)C(=O)N[C@@H](CC(C)C)C(=O)N[C@@H](Cc1cnc[nH]1)C(=O)N[C@@H](CCC(N)=O)C(=O)N[C@@H](CC(=O)O)C(=O)N[C@@H](CC(C)C)C(=O)N[C@H](C(=O)O)CSC3` (Ac-CSFPYRCLHQDLC-OH; linker 1-7-13 via TBMB), the Ki on Plasma kallikrein [5] came to 11 nM; on (UniProt A0A8D1M4K5), 22 nM; in data set [6], 84 nM; on Plasma kallikrein [4] it was 0.39 nM.

As to `CC(=O)N[C@H]1CSCc2cc3cc(c2)CSC[C@H](NC(=O)[C@H](CCCNC(=N)N)NC(=O)[C@H](C)NC(=O)C2CCN2C(=O)[C@H](Cc2c[nH]c4ccccc24)NC(=O)[C@H](CO)NC1=O)C(=O)N[C@@H](CC(C)C)C(=O)N[C@@H](Cc1cnc[nH]1)C(=O)N[C@@H](CCC(N)=O)C(=O)N[C@@H](CC(=O)O)C(=O)N[C@@H](CC(C)C)C(=O)N[C@H](C(=O)O)CSC3` (stereo partly drawn) (Ac-CSW[ξAze]ARCLHQDLC-OH; linker 1-7-13 via TBMB), the Ki on Plasma kallikrein [4] stood at 0.06 nM.

As to `CC(=O)N[C@H]1CSCc2cc3cc(c2)CSC[C@H](NC(=O)[C@H](CCCNC(=N)N)NC(=O)[C@H](Cc2ccc(O)cc2)NC(=O)[C@@H]2CCCN2C(=O)[C@H](Cc2ccccc2)NC(=O)[C@H](CO)NC1=O)C(=O)N[C@@H](C)CN[C@@H](Cc1cnc[nH]1)C(=O)N[C@@H](CCC(N)=O)C(=O)N[C@@H](CC(=O)O)C(=O)N[C@@H](CC(C)C)C(=O)N[C@H](C(=O)O)CSC3`, on Plasma kallikrein [4], the Ki came to 1.3 nM.

As for `CC(=O)N[C@H]1CSCc2cc3cc(c2)CSC[C@H](NC(=O)[C@H](CCCCNC(=N)N)NC(=O)[C@H](C)NC(=O)C2CCN2C(=O)[C@H](Cc2c[nH]c4ccccc24)NC(=O)[C@H](CO)NC1=O)C(=O)N[C@@H](CC(C)C)C(=O)N[C@@H](Cc1cnc[nH]1)C(=O)N[C@@H](CCC(N)=O)C(=O)N[C@@H](CC(=O)O)C(=O)N[C@@H](CC(C)C)C(=O)N[C@H](C(=O)O)CSC3` (stereo partly drawn) (Ac-CSW[ξAze]A[hArg]CLHQDLC-OH; linker 1-7-13 via TBMB), the Ki on Plasma kallikrein [4] stood at 0.14 nM.

For `CC(C)C[C@@H]1NC(=O)[C@H](CC(=O)O)NC(=O)[C@H](CCC(N)=O)NC(=O)[C@H](Cc2cnc[nH]2)NC(=O)[C@H](CC(C)C)NC(=O)[C@@H]2CSCc3cc(cc(c3)CSC[C@@H](C(=O)N[C@@H](C)C(=O)O)NC1=O)CSC[C@H](NC(=O)[C@H](C)N)C(=O)N[C@@H](CO)C(=O)N[C@@H](Cc1c[nH]c3ccccc13)C(=O)N1CCC[C@H]1C(=O)N[C@@H](C)C(=O)N[C@@H](CCCNC(=N)N)C(=O)N2` (H-ACSWPARCLHQDLCA-OH; linker 2-8-14 via TBMB), the Ki on Plasma kallikrein [5] was found to be 0.9 nM; at Plasma kallikrein [4], 0.07 nM.

Consider `CC(=O)N[C@H]1CSCc2cc(cc(CSC[C@H](NC(=O)[C@H](CC(C)C)NC(=O)[C@@H](N)CC(=O)O)C(=O)O)c2)CSC[C@@H](C(=O)O)NC(=O)[C@H](CCCNC(=N)N)NC(=O)[C@H](C)NC(=O)[C@@H]2CCCN2C(=O)[C@H](Cc2c[nH]c3ccccc23)NC(=O)[C@H](CO)NC1=O`, for which the Drug metabolism entry with Plasma [2] was “Metabolite_Detected”.

On to `CC[C@H](C)[C@@H]1NC(=O)[C@H](CC(=O)O)NC(=O)[C@@H]2CCCN2C(=O)[C@H](Cc2ccc(O)cc2)NC(=O)[C@H](Cc2ccc(O)cc2)NC(=O)[C@H](C(C)C)NC(=O)[C@@H]2CSCc3cc(cc(c3)CSC[C@@H](C(=O)N[C@@H](C)C(=O)O)NC1=O)CSC[C@H](NC(=O)[C@H](C)N)C(=O)N[C@@H](CC(N)=O)C(=O)N[C@@H](CC(N)=O)C(=O)N[C@@H](Cc1ccccc1)C(=O)N1CCC[C@H]1C(=O)N[C@@H](Cc1ccccc1)C(=O)N[C@@H](CCCNC(=N)N)C(=O)N2` (H-ACNNFPFRCVYYPDICA-OH; linker 2-9-16 via TBMB), for which the Ki on Plasma kallikrein [4] is 0.44 nM.
